Data: PMC11892073 (Journal of Enzyme Inhibition and Medicinal Chemistry, 2025)

System: DU-145 prostate cancer cells
Assay: In vitro antiproliferation assay
Assay type: cell-based
Settings: Homo sapiens, DU-145, 72 h, read-out: DU-145 (IC50, nM)
Outline: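 DU-145 cells (ATCC) grown in medium with 10% (v/v) FBS, 50 units/ml penicillin and 50 µg/ml streptomycin at 37 °C, 5% CO2. Seeded at 5 × 10^4 cells/well, left overnight, then exposed to varying test compound concentrations for 72 h at 37 °C. A 5 mg/mL MTT solution was added for 4 h. Supernatant was removed by centrifugation and crystals dissolved in DMSO. A570 was read. IC50 came from nonlinear regression; mean ± SD, n = 3.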

IC50: 4.03 ± 0.15 nM
SMILES: CC[C@@H]1C(=O)N(C)c2cnc(Nc3ccc(C(=O)N[C@H]4CC[C@H](N5CCN(CC6CC6)CC5)CC4)cc3OC)nc2N1C(C)C [BI-6727, volasertib]
